In the library only some 0.72% were active in any assay of this set; here they are far more common.
TNAP inh hiacc: TNAP (human) inhibition, high acceptor. inhibition, % at 20 µM. actives 0.03% (n = 200,000). purified TNAP, CDP-star luminescence, 1 M DEA. P05186;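 active means over 50% inhibition of tissue-nonspecific alkaline phosphatase at 20 µM in the single-dose screen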
Arbovirus anti: antivirals against arbovirus infection; arbovirus infection cell-based antiviral screen; inhibition, % at 10 µM; actives 0.37% (n = 200,000); in the data active means inhibition above about 30%
TNAP inh noacc: blocks human TNAP activity with no phosphate acceptor present; P05186; purified TNAP, CDP-star luminescence, 30 min; inhibition, % at 20 µM; actives 0.26% (n = 200,000);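 active means tissue-nonspecific alkaline phosphatase inhibition above about 50% at 20 µM in the single-dose screen, limit read from the data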
TNAP act hiacc: TNAP (human) activation, high acceptor; P05186; purified TNAP, CDP-star luminescence, 1 M DEA, 30 min; stronger effect = higher value; 0 = EDTA background, 1 = DMSO-only activity; activation factor at 20 µM; 200,000 tested, under 10 active; AID 1136;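 active means activation factor at least 2 at 20 µM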
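Assay system: human TNAP; Input: enzyme diluted 1/800 final; Reagent: CDP-star luminogenic substrate at 100 µM final; Timing: 30 min, room temperature; Signal: luminescence; Evaluation: TNAP activation factor scaled between EDTA and DMSO control wells.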
PKD1 inh: PKD1 (human) kinase inhibition | Q15139 | PKD1 kinase fluorescence polarization assay | inhibition, % (concentration not given with the values) | actives 0.056% (n = 200,000) | AID 797; in the data active means inhibition above about 50%
FP interf 140K: counter-screen for PKD inhibitors: fluorescence polarization interference | AID 1315 | PKD1 FP assay interference counter-screen | 85 tested, under 10 active | inhibition, % at 10 µM | shares compounds with PKD1 inh; call rule not given here
A number is an active result; . = inactive; / = not tested or not shown.

SMILES	TNAP inh hiacc	Arbovirus anti	TNAP inh noacc	TNAP act hiacc	PKD1 inh	FP interf 140K
O=C(COc1ccccc1C(=O)NCC1CCCO1)Nc1ccc(Br)cc1 (stereo not given)	.	.	.	.	.	/
CN1CCN(c2ccccc2NC(=O)c2ccc(-c3cccc([N+](=O)[O-])c3)o2)CC1	.	.	.	.	52	.
CCn1nnc(NC(=O)C(c2ccccc2)c2ccccc2)n1	.	.	.	.	.	/
CS(=O)(=O)N1CCN(c2ccc(NC(=O)c3ccc(Br)o3)cc2)CC1	.	.	.	.	90.8	.
C#CCSc1ncc(S(=O)(=O)c2ccccc2)c(=O)[nH]1	.	30	.	.	.	/
CC1CCCCN1c1nnc(NC(=O)c2cc(-c3ccc(Br)cc3)on2)s1 (stereo not given)	.	42.4	.	.	.	/
Cn1c(=O)oc2cc(S(=O)(=O)N3CCN(Cc4ccc5c(c4)OCO5)CC3)ccc21	.	.	.	.	79.8	.
O=C(Nc1ccccc1)Nc1snnc1C(=O)Nc1cccc(O)c1	.	47.5	.	.	.	/
Cc1cc2nc3c(=O)n(C4CCCCC4)c(=O)[nH]c3nc2cc1N	.	.	.	.	56.5	.
CN(C(=O)COC(=O)CNC(=O)C12CC3CC(CC(C3)C1)C2)C1CCS(=O)(=O)C1 (stereo not given)	.	.	.	.	.	/
O=C(NNc1ccc(O)cc1)c1ccc(Br)cc1	.	.	.	.	.	/
CC(C)CCN1CN(S(=O)(=O)c2cccs2)c2nc3ccccc3nc21	.	.	.	.	95	.
Cc1cc(NCCCN)nc(-c2ccccc2O)n1	.	.	.	.	113.7	.
CC(=O)Oc1cc(OC(C)=O)c2c(C)cc(=O)oc2c1	.	.	.	.	53.7	.
CC1=C2C3OC(=O)C(C)[C@@H]3CC[C@](C)(O)C2C2C3C4C5(C12)[C@H]1OC(=O)[C@@H](C)C1CC[C@]4(C)O[C@]5(C)[C@@H]3O (stereo not given in full)	.	.	.	.	.	/
Cc1nn(C)c(C)c1N1C(=O)c2cccc3c(N)ccc(c23)C1=O	.	.	.	.	67	.
COC(=O)c1ccc(NC(=S)NC2CC3CCC2C3)cc1 (stereo not given)	.	.	.	.	.	/
CCN(CC)c1ccc(NC(=O)COc2ccccc2C)cc1S(=O)(=O)Nc1ccccc1OC	.	.	.	.	.	/
CN(C)/N=C/c1ccc(P(c2ccc(/C=N/N(C)C)o2)c2ccc(/C=N/N(C)C)o2)o1	.	31.2	.	.	.	/
CN(C)c1ccc(/C=C2/NC(=O)NC2=O)cc1	.	.	.	.	.	/
O=C(Nc1ccc(Cl)cc1)OCc1cn(-c2ccc(Cl)cc2)nn1	.	.	.	.	108	.
O=P(O)(O)c1ccccc1OCc1ccccc1	.	.	.	.	.	/
O=C(C1COc2ccccc2O1)N1CCN(c2ccccc2Cl)CC1 (stereo not given)	.	.	.	.	.	/
COc1ccccc1/C=C1\SC(=S)N(CCC(=O)NC2=NCCS2)C1=O	.	.	.	.	52	.
O=C1CCCc2c1cc(C(=O)NCc1ccco1)c(=O)n2-c1ccccc1	.	.	.	.	52	.
SMILES	TNAP inh hiacc	Arbovirus anti	TNAP inh noacc	TNAP act hiacc	PKD1 inh	FP interf 140K
CCOC(=O)c1cccc(NC(=O)CCS(=O)(=O)c2cccc3nsnc23)c1	.	.	.	.	68.9	.
CN(Cc1ccccc1)c1ncnc(N)c1[N+](=O)[O-]	.	.	.	.	.	/
COc1ccc(OC)c(C2CC(=O)Nc3n[nH]c(-c4ccccc4)c32)c1 (stereo not given)	.	.	.	.	.	/
CCCc1n[nH]c2c1C(=O)C(C(=O)OC)C(C)(C)C2 (stereo not given)	.	.	61	.	.	/
COc1cc(NC(=S)N2CCN(C(=O)C3CCCO3)CC2)c(OC)cc1Cl (stereo not given)	.	.	.	.	.	/
CC(C)N(CCO)C(=O)CCc1nnc(Cc2cccc(C(F)(F)F)c2)o1	.	.	.	.	.	/
COc1ccc(CN(CC2CCCO2)C(=O)c2cc3sccc3n2C)c(OC)c1 (stereo not given)	.	.	.	.	.	/
